# How the values were obtained:
# [1] = biological target: T1, Metabotropic glutamate receptor 5 (Rattus norvegicus, UniProt P31424); assay: Antagonistic activity against Metabotropic glutamate receptor 5 in [Ca2+] flux assay using glutamate (10 uM) as agonist; type: functional
# Outline: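 Cell-based high-throughput functional assay; glutamate 10 μM as agonist; antagonism read as change in cytosolic Ca2+ by fluorescence detection; n = 2–4, SD ≈ ±25%.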
# [2] = biological target: T1, Metabotropic glutamate receptor 5; assay: Binding affinity towards Metabotropic glutamate receptor was determined by displacing [3H]3-methoxy-5-(pyridin-2-ylethynyl)pyridine from rat cortical membranes
# Outline: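 Radioligand displacement of [3H]-3-methoxy-5-(pyridin-2-ylethynyl)pyridine from rat cortical membranes by test compounds; n = 2–4, SD ≈ ±25%.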
# [3] = Half life i.v. dosing at 2 mg/kg of 50% PEG400/H 20, po dosing at 10 mg/kg; type: ADME, organism-based; conditions: rat, in vivo
# [4] = Plasma clearance i.v. dosing at 2 mg/kg of 50% PEG400/H 20, po dosing at 10 mg/kg; type: ADME, organism-based; conditions: rat, iv, read-out: Clp
# [5] = Oral bioavailability after i.v. dosing at 2 mg/kg of 50% PEG400/H 20, po dosing at 10 mg/kg; type: ADME, organism-based; conditions: rat, in vivo
# [6] = biological target: Metabotropic glutamate receptor 5 (Rattus norvegicus) (UniProt P31424); assay: Effective dose against rat Metabotropic glutamate receptor 5 occupancy after i.p. dosing at 10 mg/kg of 50% PEG400/H 20; type: functional, organism-based; parameters: dose 10 mg/kg
# Metabotropic glutamate receptor 5 (Rattus norvegicus), sequence (P31424 21-1203 limits assumed): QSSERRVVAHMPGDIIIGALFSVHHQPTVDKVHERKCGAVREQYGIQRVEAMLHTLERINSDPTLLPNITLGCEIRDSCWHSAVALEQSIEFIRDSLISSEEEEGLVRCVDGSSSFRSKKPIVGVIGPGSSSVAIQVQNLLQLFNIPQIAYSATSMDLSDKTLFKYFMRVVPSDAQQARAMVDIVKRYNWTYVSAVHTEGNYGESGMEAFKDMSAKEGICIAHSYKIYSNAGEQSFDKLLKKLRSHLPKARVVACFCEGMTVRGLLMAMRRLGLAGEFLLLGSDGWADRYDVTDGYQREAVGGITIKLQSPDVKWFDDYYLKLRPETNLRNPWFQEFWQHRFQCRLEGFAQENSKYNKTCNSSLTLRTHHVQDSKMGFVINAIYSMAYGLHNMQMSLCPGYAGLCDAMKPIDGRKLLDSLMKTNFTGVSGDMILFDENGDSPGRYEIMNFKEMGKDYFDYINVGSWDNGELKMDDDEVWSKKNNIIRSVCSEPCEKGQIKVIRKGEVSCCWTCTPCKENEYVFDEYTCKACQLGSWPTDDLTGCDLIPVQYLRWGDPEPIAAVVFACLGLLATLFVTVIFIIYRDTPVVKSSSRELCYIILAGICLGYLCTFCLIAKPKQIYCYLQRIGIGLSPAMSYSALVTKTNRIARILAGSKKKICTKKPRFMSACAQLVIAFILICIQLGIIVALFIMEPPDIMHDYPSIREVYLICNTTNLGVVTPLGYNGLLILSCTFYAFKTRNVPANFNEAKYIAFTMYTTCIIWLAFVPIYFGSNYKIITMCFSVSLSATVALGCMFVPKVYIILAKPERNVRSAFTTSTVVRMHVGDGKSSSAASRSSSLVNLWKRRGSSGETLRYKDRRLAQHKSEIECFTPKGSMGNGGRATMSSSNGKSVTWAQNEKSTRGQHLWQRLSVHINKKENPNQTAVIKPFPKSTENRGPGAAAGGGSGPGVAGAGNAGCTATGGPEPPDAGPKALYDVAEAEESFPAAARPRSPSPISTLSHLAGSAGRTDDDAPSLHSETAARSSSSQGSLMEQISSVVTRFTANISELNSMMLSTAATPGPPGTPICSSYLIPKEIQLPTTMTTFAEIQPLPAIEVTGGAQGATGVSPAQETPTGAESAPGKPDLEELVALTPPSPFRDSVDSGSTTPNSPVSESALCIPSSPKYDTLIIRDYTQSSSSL
# Outline: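 Rat receptor occupancy: compound given 10 mg/kg intraperitoneally in 50% PEG 400/H2O, occupancy measured at 1 h; hippocampal and plasma levels also determined at 1 h.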
# [7] = Maximum concentration i.v. dosing at 2 mg/kg of 50% PEG400/H 20, po dosing at 10 mg/kg; type: ADME, organism-based; conditions: rat, in vivo
# [8] = Oral bioavailability i.v. dosing at 2 mg/kg of 50% PEG400/H 20, po dosing at 10 mg/kg; type: ADME, organism-based; conditions: rat, in vivo
# T1 sequence (P31424 whole entry): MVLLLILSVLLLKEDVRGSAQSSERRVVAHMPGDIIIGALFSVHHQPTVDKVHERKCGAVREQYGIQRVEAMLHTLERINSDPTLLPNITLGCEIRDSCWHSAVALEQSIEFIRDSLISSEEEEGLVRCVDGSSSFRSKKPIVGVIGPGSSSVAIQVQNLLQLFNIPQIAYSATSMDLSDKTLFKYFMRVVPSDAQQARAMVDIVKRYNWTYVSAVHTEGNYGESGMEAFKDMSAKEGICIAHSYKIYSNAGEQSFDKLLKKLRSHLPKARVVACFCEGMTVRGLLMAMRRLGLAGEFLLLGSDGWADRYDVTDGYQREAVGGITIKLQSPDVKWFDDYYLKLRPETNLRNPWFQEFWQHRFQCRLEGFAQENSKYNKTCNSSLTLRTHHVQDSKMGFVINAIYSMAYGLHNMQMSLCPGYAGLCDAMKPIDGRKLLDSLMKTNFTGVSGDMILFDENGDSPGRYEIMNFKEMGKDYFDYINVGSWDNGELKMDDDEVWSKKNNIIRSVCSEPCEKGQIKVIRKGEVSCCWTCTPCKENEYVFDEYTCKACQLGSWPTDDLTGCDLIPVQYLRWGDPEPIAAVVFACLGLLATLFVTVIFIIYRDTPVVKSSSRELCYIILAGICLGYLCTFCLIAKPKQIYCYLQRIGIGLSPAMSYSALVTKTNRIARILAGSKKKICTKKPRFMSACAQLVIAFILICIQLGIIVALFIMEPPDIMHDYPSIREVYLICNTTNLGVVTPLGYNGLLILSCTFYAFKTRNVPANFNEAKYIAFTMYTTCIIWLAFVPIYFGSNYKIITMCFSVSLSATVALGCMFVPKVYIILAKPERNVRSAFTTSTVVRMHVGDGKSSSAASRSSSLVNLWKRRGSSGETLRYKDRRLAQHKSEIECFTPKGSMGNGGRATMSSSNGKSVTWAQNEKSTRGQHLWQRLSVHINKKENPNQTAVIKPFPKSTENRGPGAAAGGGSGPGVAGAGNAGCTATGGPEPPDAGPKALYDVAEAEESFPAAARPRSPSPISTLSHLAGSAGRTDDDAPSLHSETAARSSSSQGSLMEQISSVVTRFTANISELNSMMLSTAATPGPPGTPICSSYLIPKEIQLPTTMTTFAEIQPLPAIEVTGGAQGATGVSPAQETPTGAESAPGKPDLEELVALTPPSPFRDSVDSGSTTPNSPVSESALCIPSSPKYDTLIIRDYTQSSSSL
Structure (SMILES),IC50 [1],Ki [2],other results
N#Cc1cc(F)cc(-n2nnc(-c3ccccn3)n2)c1,4 nM,14 nM,T1/2 [3]: 2.9 h; clearance [4]: 17 mL/min/kg; bioavailability [5]: 26%
Cc1ccncc1-c1cc(F)cc(-n2nnc(-c3ccccn3)n2)c1,5 nM,2 nM,Occupancy [6]: 95; Cmax [7]: 900 nM; half-life [3]: 1.6 h; clearance [4]: 39 mL/min/kg; bioavailability [8]: 12%
Fc1cc(-c2ccncc2)cc(-n2nnc(-c3ccccn3)n2)c1,956 nM,575 nM,–
Cc1cnccc1-c1cc(F)cc(-n2nnc(-c3ccccn3)n2)c1,63 nM,33 nM,–
N#Cc1ccccc1-c1cc(F)cc(-n2nnc(-c3ccccn3)n2)c1,6 nM,4 nM,–
Cc1ncccc1-c1cc(F)cc(-n2nnc(-c3ccccn3)n2)c1,41 nM,45 nM,–
Fc1cc(-c2cccnc2)cc(-n2nnc(-c3ccccn3)n2)c1,12 nM,37 nM,–
Cc1cncc(-c2cc(F)cc(-n3nnc(-c4ccccn4)n3)c2)c1,499 nM,272 nM,–
Fc1cc(-c2ccccc2)cc(-n2nnc(-c3ccccn3)n2)c1,247 nM,53 nM,–
Cc1cccnc1-c1cc(F)cc(-n2nnc(-c3ccccn3)n2)c1,31 nM,24 nM,–
Cc1ccc(-c2cc(F)cc(-n3nnc(-c4ccccn4)n3)c2)cn1,57 nM,36 nM,–
Cc1ccc(-c2cc(F)cc(-n3nnc(-c4ccccn4)n3)c2)cc1,> 3000 nM,–,–
Nc1ccccc1-c1cc(F)cc(-n2nnc(-c3ccccn3)n2)c1,8 nM,7 nM,–

# Second part, led by results:
IC50 [1],Ki [2],Structure (SMILES),other results
19 nM,31 nM,Nc1cccnc1-c1cc(F)cc(-n2nnc(-c3ccccn3)n2)c1,–
120 nM,23 nM,Cc1ccccc1-c1cc(F)cc(-n2nnc(-c3ccccn3)n2)c1,–
253 nM,12 nM,N#Cc1cccc(-c2cc(F)cc(-n3nnc(-c4ccccn4)n3)c2)c1,–
108 nM,20 nM,Nc1ccncc1-c1cc(F)cc(-n2nnc(-c3ccccn3)n2)c1,–
39 nM,95 nM,Fc1cc(-c2ccccn2)cc(-n2nnc(-c3ccccn3)n2)c1,–
1470 nM,–,Cc1cccc(-c2cc(F)cc(-n3nnc(-c4ccccn4)n3)c2)c1,–

# Source: ChEMBL document CHEMBL1138009, “3-[3-Fluoro-5-(5-pyridin-2-yl-2H-tetrazol-2-yl)phenyl]-4-methylpyridine: a highly potent and orally bioavailable metabotropic glutamate subtype 5 (mGlu5) receptor antagonist” (Bioorg Med Chem Lett, 2004)
